# From PubChem
# PREPL inhibitor: inhibits the human prolyl oligopeptidase-like enzyme | Q4J6C6 | recombinant PREPL, fluorescence polarization activity-based probe | inhibition, % at 5.96 µM | 0.68% of 320,000 active | AID 2751; in the data active = inhibition above about 43%;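 note: 0% = enzyme with DMSO and 100% = wells lacking enzyme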
# IDE inh: inhibits human insulin-degrading enzyme in HEK cells; P14735; FAbetaB cleavage, fluorescence polarization; inhibition, % at 5.59 µM; 0.41% of 320,000 active; AID 434962;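 active = percent inhibition above the average of all tested compounds plus 3 SD, set per screening campaign, cut at about 16% in these data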;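 note: IDE supplied by intact live HEK cells; FP after avidin binding of uncleaved biotin substrate so inhibition keeps polarization high; 0% = DMSO wells and 100% = 60 µM reference IDE inhibitor Ii1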
# ARFGAP1 inh: inhibitors of rat ARFGAP1 | AID 651572 | inhibition, % at 16.5 µM | 0.26% of 360,000 active | Q62848 | Arfgap1-stimulated ARF1 GTP hydrolysis, GDP FP detection;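 active = inhibition above a per-plate limit, mean inhibition of low control wells plus 3 SD, cut at about 25% in these data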;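 note: 0% = DMSO wells with enzyme and 100% = wells lacking Arfgap1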
# Target sequence (Q62848 1-136 limits assumed): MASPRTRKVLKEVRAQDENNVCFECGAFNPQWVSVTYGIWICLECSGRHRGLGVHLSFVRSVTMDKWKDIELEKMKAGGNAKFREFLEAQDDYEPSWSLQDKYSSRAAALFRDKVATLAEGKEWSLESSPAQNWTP
#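 System: truncated rat Arfgap1 GAP domain / Benchmarks: high control wells lacking Arfgap1, low control full reaction with DMSO / Times: compound-enzyme preincubation 20 min, reaction 120 min, detection 60 min, 25 °C / Repeats: one replicate per compound / Also added: human ARF1(Δ1-17)-GTP substrate / Measured by: Tracer-displacement fluorescence polarization with EDTA stop, 620/688 nm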
# ASAP1 GAP inh: inhibitors of human ASAP1 ArfGAP activity. inhibition, % at 16.5 µM. ASAP1-stimulated ARF1 GTP hydrolysis, GDP FP detection. AID 624377. 0.19% of 360,000 active. Q9ULH1; in the data active = inhibition above about 25%;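 note: 0% = vehicle with enzyme and substrate and 100% = no enzyme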
# Target sequence (Q9ULH1 325-724 limits assumed): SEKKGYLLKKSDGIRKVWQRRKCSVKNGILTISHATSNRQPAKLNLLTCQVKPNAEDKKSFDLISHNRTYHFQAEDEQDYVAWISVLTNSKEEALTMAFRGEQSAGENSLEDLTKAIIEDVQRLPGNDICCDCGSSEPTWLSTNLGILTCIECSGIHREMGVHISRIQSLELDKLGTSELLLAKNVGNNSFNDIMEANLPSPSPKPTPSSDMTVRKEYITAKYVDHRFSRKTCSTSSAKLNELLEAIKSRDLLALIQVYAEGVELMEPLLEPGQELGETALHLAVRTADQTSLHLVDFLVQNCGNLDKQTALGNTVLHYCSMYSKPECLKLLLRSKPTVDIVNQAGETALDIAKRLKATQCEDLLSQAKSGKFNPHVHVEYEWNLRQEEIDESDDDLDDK
# IDE act: activators of human insulin-degrading enzyme in cells; P14735; HEK cells, FAbeta-B cleavage, fluorescence polarization; 0% vehicle, 100% cell-free pure enzyme wells; activation, % at 5.96 µM; 0.073% of 340,000 active;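 active = activation above the mean of all tested compounds plus 3 SD, set per screening campaign, cut at about 17% in these data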
# ASAP1 inh confirm: confirmation of human ASAP1 inhibitors. shares compounds with ASAP1 GAP inh. ASAP1-stimulated Arf1 GTPase, GDP fluorescence polarization. inhibition, % at 16.5 µM. 37% of 620 active;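 active = mean inhibition over triplicates exceeds the hit threshold derived for the earlier primary screening run, cut at about 25% in these data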
# * hit, by the source's call; x = no result shown; ! = a repeat was not active. Sampled rows, rich in hits. Any-hit rate of the full collection: about 1.2%.
SMILES,PREPL inhibitor,IDE inh,ARFGAP1 inh,ASAP1 GAP inh,IDE act,ASAP1 inh confirm
CCOc1ccc(NC(=O)CN(C)C(=O)c2cn(-c3ccc(C)cc3)nc2-c2cccc(OC)c2)cc1OCC,x,x,11,34*,6,14
COc1cc([N+](=O)[O-])ccc1NC(=O)CSc1nncn1-c1cccnc1,-9,-3,0,2,-1,x
Cc1cc([N+](=O)[O-])ccc1NC(=O)CSc1nnc(C)n1C,6,4,-7,-3,2,x
O=c1c(-c2c(O)cc(O)c3c(=O)cc(-c4ccc(O)cc4)oc23)c(-c2ccc(O)cc2)oc2cc(O)cc(O)c12,1,-2,20,25*,5,27*
Cc1nn(Cc2ccccc2)c(C)c1NC(=O)CSc1nc(-c2ccccc2)nc2c1cnn2-c1ccccc1,x,x,-5,4,-1,x
CCCC(=O)N1CCC1(C)C(=O)Nc1ccc(C)c(C)c1 (configuration not stated),x,x,3,2,x,x
COC(=O)Cc1nnn2c1[C@H](C)[C@H](c1cccc(OC)c1OC)OCC2,x,x,2,-5,x,x
CN(C(=O)COc1ccc2ccc(=O)oc2c1)C1CCS(=O)(=O)C1 (configuration not stated),22,0,5,28*,2,6
COc1ccc(Cn2c(CCC(=O)NCCC(C)C)nc3ncccc3c2=O)cc1,18,0,0,-7,-2,x
O=C(NCc1ccco1)C12CN(Cc3ccccc3)CC1C(c1ccc([N+](=O)[O-])cc1)=NO2 (configuration not stated),6,4,15,6,1,x
O=C(Nc1ccc2ccccc2c1)C(=O)C1C(=O)Nc2ccccc21 (configuration not stated),8,-4,-11,25*,x,-4
O=S(=O)(c1ccc(S(=O)(=O)N2CCCC2)cc1)N1CCCCC1,6,3,x,x,x,x
Cc1noc(C)c1COc1ccc(C(=O)OCC(=O)NCc2ccccc2Cl)cc1,12,-4,8,28*,-1,2
C=CCN=C1NC(c2ccc(Cl)cc2)C(C(=O)OC)=C(C)N1Cc1cccc(C(F)(F)F)c1 (configuration not stated),x,x,3,-4,x,x
COc1ccccc1/C=N/NC(=O)c1cc2c(ccc3ccccc32)o1,-7,0,-8,14,4,x
CC(Cc1cccs1)NC(=S)Nc1ccc(Cl)cc1 (configuration not stated),1,3,5,29*,4,6
CC1(C)Cc2nc3sc4c(=O)n(CC(=O)NCc5ccco5)cnc4c3cc2CO1,3,1,0,25*,4,8
C=CC[C@@H](CC(=O)N[C@@H](CO)Cc1ccccc1)C(=O)N[C@H](COC(=O)[C@@H](CC=C)Cc1ccc(F)cc1)Cc1c[nH]c2ccccc12,8,-1,1,32*,1,12
O=C(NCc1ccco1)C12CN(Cc3ccccc3)CC1C(c1cccc([N+](=O)[O-])c1)=NO2 (configuration not stated),15,2,0,25*,6,8
Cc1cc(C)n(CC(O)Cn2ccc3ccccc32)n1 (configuration not stated),11,8,-4,10,2,x
COc1ccccc1NS(=O)(=O)c1ccc(C)c(C(=O)Nc2cc(C)on2)c1,23,11,2,26*,-2,7
COc1ccc(C(=O)NC(=S)Nc2ccc3oc(=O)ccc3c2)cc1,2,1,14,59*,9,78*
O=C(Nc1ccc(Cl)c(S(=O)(=O)N2CCOCC2)c1)C1CCCC1,8,-3,3,-1,0,x
O=S(=O)(NCc1ccc(Cl)cc1)c1ccc(Br)cc1C1CC[C@@H](O)C1 (some centres not stated),x,x,14,-12,x,x
OCC[C@@H]1C[C@H](O)[C@@H](O)[C@@]2(OCc3cc(Cl)ccc32)O1,x,x,5,25*,x,4
SMILES,PREPL inhibitor,IDE inh,ARFGAP1 inh,ASAP1 GAP inh,IDE act,ASAP1 inh confirm
COC(=O)/C(C#N)=C/c1c(N2CCN(c3ccccc3)CC2)nc2c(C)cccn2c1=O,x,x,8,-16,-2,x
Cc1ccc(OCc2cc(C(=O)NCCn3cccn3)no2)cc1C,3,3,12,-5,-2,x
CCc1cccc(C)c1NC(=O)COC(=O)c1cc([N+](=O)[O-])ccc1N1CCOCC1,5,6,0,-10,-1,x
Cn1c(N)c(C(=O)COC(=O)CCc2nc3ccccc3s2)c(=O)n(C)c1=O,39,3,4,31*,-1,3
O=C(Nc1ccc([N+](=O)[O-])cc1)Nc1ccc(OC(F)F)c(Cl)c1,17,-6,14,27*,8,23
Cc1noc(C)c1COc1cccc(C(=O)OCC(=O)NC(=O)c2ccc(OC(F)F)cc2)c1,-1,-4,18,30*,-4,24
NC(=O)NCCN1CCN(c2ncc(C(F)(F)F)cc2Cl)CC1,1,6,-6,7,2,x
COc1ccccc1NS(=O)(=O)c1cc(NC(=O)/C=C/c2cccs2)ccc1N1CCOCC1,10,1,20,32*,0,18
Cn1cccc1Cc1nnc(SCC(=O)N2CCOCC2)n1-c1ccc(F)cc1,6,4,9,25*,-1,1
O=C(C1=C[C@H](c2ccccc2)C[C@H](OCc2ccc(CO)cc2)O1)N1CCN(Cc2ccccc2)CC1,35,1,6,6,-5,x
CCC(CC)c1nnc(NC(=O)CCNC(=O)c2ccccc2Cl)s1,11,-3,4,-1,0,x
Cc1cccc(N2O[C@H]3C=C[C@@H]2C3)n1,x,x,7,4,x,x
C/C=C(/C)C(=O)O[C@@H]1[C@H](OC(=O)C=C(C)C)c2c(ccc3ccc(=O)oc23)OC1(C)C,-12,-2,-1,26*,4,3
O=C(COC(=O)c1cnccn1)NC1CCCc2ccccc21 (configuration not stated),5,1,-6,48*,1,4
Cc1cc(C)n(/N=C/c2ccco2)c(=O)c1C#N,16,2,2,25*,9,0
O=C(O)c1ccc(N/N=C/c2ccc(-c3cc(Cl)ccc3Cl)o2)cc1,29,2,5,5,-1,x
Cn1nc(C(C)(C)C)cc1NC(=O)C1(C)CCN1C(=O)C1(c2ccccc2)CC1 (configuration not stated),x,x,-3,25*,x,0
O=C(Cc1ccccc1)O/N=C1\CCCc2ccccc21,0,3,-4,26*,4,8
NC(=O)COC(=O)CC(NC(N)=O)c1ccc(Cl)cc1 (configuration not stated),6,2,1,26*,1,0
COc1ccc(/C=N/NC(=O)c2cc(-c3ccc4c(c3)OCO4)n[nH]2)cc1OC,18,8,20,26*,-6,34*
O=C1[C@@H]2CSCN2C(=O)CN1Cc1c(F)cccc1Cl,-1,-3,-2,26*,-2,-6
